The record followed here is ChEMBL document CHEMBL5046302, “Identification and Evaluation of Brominated Carbazoles as a Novel Antibiotic Adjuvant Scaffold in MRSA” (2022).

Assay type in all cases: functional
Experiment [1] has as its system Staphylococcus aureus. As to the kind of experiment: Potentiation of oxacillin induced antibacterial activity against methicillin-resistant Staphylococcus aureus assessed as fold decrease in blaZ gene expression at 50 uM by RT-qPCR analysis. Put shortly:
(§1)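 Fold dampening is the relative mRNA level of the gene, normalised to 16S rRNA, in oxacillin-treated cells divided by that in cells cotreated with oxacillin plus carbazole. Carbazole was used at 25 or 50 μM, as given in each line.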
On the technique in general: In qPCR the cycle at which signal appears reflects the starting amount.

Experiment [2] has as its system Staphylococcus aureus. As to the kind of experiment: Potentiation of oxacillin induced antibacterial activity against methicillin-resistant Staphylococcus aureus USA300 harboring stk1 deletion mutant assessed as fold change in oxacillin MIC at 50 uM after 18 hrs by CLSI protocol based broth microdilution assay.
Experiment [3] relates to Staphylococcus aureus. The experiment can be described thus: Potentiation of oxacillin induced antibacterial activity against methicillin-resistant Staphylococcus aureus assessed as fold decrease in blaI gene expression at 50 uM by RT-qPCR analysis. The procedure, abridged: as §1
For experiment [4], the system named is Staphylococcus aureus. As to the kind of experiment: Upregulation of mecA gene expression in methicillin-resistant Staphylococcus aureus USA300 at 50 uM by RT-PCR method.
For experiment [5], the system named is Staphylococcus aureus. The experiment can be described thus: Potentiation of oxacillin induced antibacterial activity against methicillin-resistant Staphylococcus aureus USA300 harboring stk1 deletion mutant co-transfected with a plasmid bearing stk1 assessed as oxacillin MIC at 50 uM after 18 hrs by CLSI protocol based broth microdilution assay. The procedure, abridged:
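Oxacillin MIC by broth microdilution in the USA300 Δstk1 strain complemented with plasmid-borne stk1, with stk1 expression induced. Tested with and without carbazole at 50 μM. Fold change in MIC is taken relative to oxacillin alone.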

In experiment [6] the test system is Staphylococcus aureus. The experiment can be described thus: Potentiation of oxacillin induced antibacterial activity against methicillin-resistant Staphylococcus aureus USA100 assessed as oxacillin MIC at 25 uM after 18 hrs by CLSI protocol based broth microdilution assay.
Experiment [7] has as its system Staphylococcus aureus. As to the kind of experiment: Potentiation of ceftazidime induced antibacterial activity against methicillin-resistant Staphylococcus aureus USA100 assessed as ceftazidime MIC at 25 uM after 18 hrs by CLSI protocol based broth microdilution assay. A general note: In broth dilution the organism is exposed to a series of concentrations in liquid medium.

Experiment [8] relates to Staphylococcus aureus. The experiment can be described thus: Potentiation of oxacillin induced antibacterial activity against methicillin-resistant Staphylococcus aureus assessed as fold decrease in mecI gene expression at 25 uM by RT-qPCR analysis. Put shortly:
as §1

The test system of experiment [9] is Staphylococcus aureus. As to the kind of experiment: Potentiation of cefoxitin induced antibacterial activity against methicillin-resistant Staphylococcus aureus ATCC 43300 assessed as fold change in cefoxitin MIC at 25 uM after 18 hrs by CLSI protocol based broth microdilution assay.
Experiment [10] has as its system Staphylococcus aureus. As to the kind of experiment: Potentiation of ceftazidime induced antibacterial activity against methicillin-resistant Staphylococcus aureus ATCC 43300 assessed as ceftazidime MIC at 25 uM after 18 hrs by CLSI protocol based broth microdilution assay.
In experiment [11] the test system is Staphylococcus aureus. As to the kind of experiment: Potentiation of cefoxitin induced antibacterial activity against methicillin-resistant Staphylococcus aureus COL assessed as cefoxitin MIC at 25 uM after 18 hrs by CLSI protocol based broth microdilution assay.
Experiment [12] has as its system Staphylococcus aureus. The experiment can be described thus: Potentiation of cefoxitin induced antibacterial activity against methicillin-resistant Staphylococcus aureus COL assessed as fold change in cefoxitin MIC at 25 uM after 18 hrs by CLSI protocol based broth microdilution assay.

By MIC is commonly meant the lowest concentration that inhibits growth of the organism.

Structures are written as SMILES. Calls of active or inactive are those of the source. The calls are words filed in the database; no cut-off is given here.

`Brc1cccc2c1[nH]c1ccccc12`: the “fold change (FC)” value with Staphylococcus aureus [1] is given as 3.86; with Staphylococcus aureus [2], 1; in the experiment on Staphylococcus aureus [3], 1.36. In addition, the outcome with Staphylococcus aureus [4] was inactive. Also, the MIC with Staphylococcus aureus [5] turned out to be 1 µg/mL.

Take `Brc1cccc2[nH]c3ccccc3c12`: the minimal inhibitory concentration (MIC) with Staphylococcus aureus [6] amounted to 16 µg/mL; in the experiment on Staphylococcus aureus [7], 512 µg/mL; in the experiment with Staphylococcus aureus [10], 64 µg/mL; in the experiment with Staphylococcus aureus [11], 256 µg/mL. The “fold change (FC)” value with Staphylococcus aureus [8] is reported as 1.28; in the experiment on Staphylococcus aureus [9], 4; in the experiment on Staphylococcus aureus [12], 1.
